# Bioassay records deposited in PubChem BioAssay by several laboratories.
# In the library only some 1.5% were active in any assay of this set; here they are far more common.
# TPT1 inhibitor – C. albicans TPT1 enzyme inhibition; recombinant caTPT1, FP RNA substrate dephosphorylation; inhibition, % at 5 µM; 300,000 compounds, 0.81% hits;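 active means inhibition above the mean of all tested compounds plus 3 SD, set per screening campaign, cut at about 24% in these data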;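 further: plate controls were DMSO alone for no effect and ferristatin control at 100 nM for full effect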
# CSN deneddyl inh – inhibitors of human CSN-mediated cullin deneddylation; Q92905; 360,000 compounds, 0.38% hits; inhibition, % at 12.5 µM; Purified CSN, SCF-Nedd8-OG deneddylation, fluorescence polarization;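 active means pattern-corrected inhibition above about 35%, with an unprinted fluorescence ratio check between 0.5 and 1.5, limit read from the data, passing the limit was not always enough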;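 further: 0% = enzyme with substrate and 100% = substrate without enzyme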
#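 Assay system: purified human Csn5 enzyme expressed in HEK293T cells; Input: 0.24 nM Csn5 enzyme, final concentration; Reagent: 10 nM SCFSkp2-Nedd8OG; Compound dosing: 12.5 µM single point; Times: reaction 90 min, room temperature; Technique: fluorescence polarization readout.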
# HNF4A DNA FP – change in binding of human HNF4 alpha to DNA; P41235; HNF4a-FITC DNA binding, fluorescence polarization, 1 h; activity change, % at 10 µM; 360,000 compounds, 0.3% hits; AID 1224865; in the data active means activity change above about 30%, passing the limit was not always enough
# Rpn11 inh – Rpn11 (human) deubiquitinase inhibition. O00487. human 26S proteasome, Ub4-pepOG fluorescence polarization; 20S core pre-blocked with epoxomicin. inhibition, % at 20 µM. 360,000 compounds, 0.59% hits. AID 588493;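 active means inhibition at 20 µM, scaled to each plate's controls, above about 33%, limit read from the data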
# Rpn11 inh conf – confirmation of human proteasome Rpn11 inhibitors; purified human 26S proteasome, Ub4-pepOG fluorescence polarization; proteasome pretreated with epoxomicin; shares compounds with Rpn11 inh; AID 602318; 1,900 compounds, 29% hits; inhibition, % at 20 µM
# MMP-2 counter-1 – blocks human MMP-2, flagging nonselective RPN11 hits | shares compounds with Rpn11 inh | recombinant MMP-2, FRET peptide cleavage fluorescence | inhibition, % at 20 µM | 1,900 compounds, 4% hits | AID 602330;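 further: human MMP-2 activated beforehand with APMA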
# Thrombin FP – blocks bovine thrombin, flagging nonselective RPN11 hits; AID 602333; shares compounds with Rpn11 inh; inhibition, % at 20 µM; bovine thrombin cleavage of Ub4-pepOG, fluorescence polarization; 1,900 compounds, 13% hits;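 active means mean inhibition at least 40% at 20 µM, or signal 3 deviations below plate average, so some actives read negative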;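 further: plate controls were thrombin with DMSO for no effect and buffer wells lacking thrombin for full effect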
# Target sequence (P00735 whole entry, looked up): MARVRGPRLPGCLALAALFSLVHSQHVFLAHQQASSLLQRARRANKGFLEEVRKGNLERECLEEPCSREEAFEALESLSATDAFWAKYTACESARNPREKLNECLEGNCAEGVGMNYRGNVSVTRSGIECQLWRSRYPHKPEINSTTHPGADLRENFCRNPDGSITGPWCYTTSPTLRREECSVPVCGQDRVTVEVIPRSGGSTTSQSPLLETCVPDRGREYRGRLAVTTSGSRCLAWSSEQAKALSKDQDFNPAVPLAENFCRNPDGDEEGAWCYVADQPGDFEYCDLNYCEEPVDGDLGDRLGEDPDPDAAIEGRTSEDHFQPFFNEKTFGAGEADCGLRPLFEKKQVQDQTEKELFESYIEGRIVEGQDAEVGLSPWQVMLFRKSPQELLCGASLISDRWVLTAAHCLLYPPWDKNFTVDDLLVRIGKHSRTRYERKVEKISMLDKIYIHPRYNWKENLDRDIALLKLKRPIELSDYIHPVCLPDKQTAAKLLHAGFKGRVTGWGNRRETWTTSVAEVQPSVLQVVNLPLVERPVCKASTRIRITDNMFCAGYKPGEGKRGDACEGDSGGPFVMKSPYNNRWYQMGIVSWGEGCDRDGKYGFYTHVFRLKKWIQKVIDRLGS
# CSN deneddyl val – Csn5 (human) deneddylation inhibition, single-concentration validation. inhibition, % at 16.6 µM. shares compounds with CSN deneddyl inh. Csn5 deneddylation of SCF-Nedd8OG, fluorescence polarization, 90 min. 540 compounds, 62% hits; in the data active means inhibition above about 50%;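 further: 0% = DMSO with enzyme and 100% = no enzyme wells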
# MMP-2 counter-2 – counter-screen for CSN deneddylation inhibitors: human MMP-2 inhibition | shares compounds with CSN deneddyl inh | recombinant MMP-2, FRET substrate fluorescence, 60 min | inhibition, % at 16.6 µM | 540 compounds, 33% hits | AID 720655;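 active means corrected plate-normalized z-score of 5 or more, or -5 or less, or inhibition of 15% or more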;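 further: plate controls were DMSO wells with enzyme for no effect and buffer wells lacking MMP-2 for full effect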
# Thrombin cntr – thrombin (bovine) inhibition, counter-screen for CSN hits | shares compounds with CSN deneddyl inh | bovine thrombin cleavage of Ub4-pepOG, fluorescence polarization | inhibition, % at 16.6 µM | 540 compounds, 49% hits;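 active means inhibition at or above a set limit, with a fluorescence interference ratio between 0.5 and a set maximum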
# HNF4a DNA conf – change in binding of human HNF4 alpha to DNA, retest. shares compounds with HNF4A DNA FP. HNF4A-FITC DNA binding, fluorescence polarization, 1 h. activity change, % at 12.5 µM. 210 compounds, 99% hits; call rule not given here
# Starred values were filed as active, the others as inactive; . = no result given; ! = not active in a repeat. Unless noted, no stated cut-off is given here; in the data, active means inhibition above about 40%; inactive means the rest.
SMILES,TPT1 inhibitor,CSN deneddyl inh,HNF4A DNA FP,Rpn11 inh,Rpn11 inh conf,MMP-2 counter-1,Thrombin FP,MMP-2 counter-2,Thrombin cntr,others
CN1/C(=C\C=Nc2ccccc2)C(C)(C)c2ccccc21,-3.5,7.5,11.0,18.6,.,.,.,.,.,
COc1ccc(N2C(=O)/C(=C/c3ccc(C)o3)C(=O)NC2=S)cc1,.,27.6,14.7,70.8*,61.1*,55.7*,62.7*,.,.,
C[C@H]1CC[C@@H]2[C@@H](C)[C@H]3[C@H](C[C@H]4[C@@H]5CC=C6C[C@@H](O[C@@H]7O[C@H](CO)[C@H](O)[C@H](O[C@@H]8O[C@H](CO)[C@@H](O)[C@H](O)[C@H]8O)[C@H]7O[C@@H]7O[C@@H](C)[C@H](O)[C@@H](O)[C@H]7O)CC[C@]6(C)[C@H]5CC[C@]34C)N2C1,28.1*,15.9,43.9*,.,.,.,.,.,.,HNF4a DNA conf=40.3*
CCOC(=O)c1c(NS(=O)(=O)c2ccccc2)n(CCCOC)c2nc3ccccc3nc12,-2.0,48.5*,0.8,4.2,.,.,.,-2.7,-0.8,CSN deneddyl val=95.2*
Cc1c(P(=S)(c2ccccc2)c2ccccc2)[n+]2ccccc2n1C,.,74.5*!,74.5,78.9*!,77.8*,-248.9,13.1,.,.,
O=C1NC(=O)N(c2ccccc2)C(=O)/C1=C/C=C/c1ccco1,19.0,41.9*,-1.1,51.7*,13.3,20.6,4.5,16.4*,13.6,CSN deneddyl val=58.0*
C/C=C1\NC(=O)[C@@H](NC(=O)[C@H](CCc2ccc(O)cc2)NC(=O)[C@H](C)NC(=O)[C@H](O)CO)[C@@H](C)OC(=O)[C@H](C(C)C)NC(=O)[C@H](Cc2ccc(O)cc2)N(C)C(=O)[C@H](Cc2ccccc2)N2C(=O)C(CC[C@H]2O)NC1=O (some centres not stated),.,8.7,-2.7,6.0,.,.,.,.,.,
CC1(C)C(C(=O)N2CCN(c3ccc(Cl)cc3)CC2)C1(C)C,-1.3,1.8,1.1,49.0*,4.6,-15.8,-6.3,.,.,
CN1C(=O)C(=Cc2ccc(Sc3ccccc3)o2)C(=O)N(C)C1=O,5.7,0.1,-4.5,62.7*,-30.6,-41.6,-33.3,.,.,
Clc1ccc(COC(Cn2ccnc2)c2ccc(Cl)cc2Cl)cc1 (configuration not stated),-3.9,-6.8,0.5,3.7,.,.,.,.,.,
Cc1cc(C=C2C(=O)N(C)C(=O)N(C)C2=O)c(C)n1-c1ccccc1,1.3,7.1,-1.4,4.9,.,.,.,.,.,
Cn1cnc(CCN)c1,-1.5,-0.3,2.8,-3.2,.,.,.,.,.,
Cc1cccc(C)c1-n1nnnc1C(c1cccc2ccccc12)N1CCC(n2c(=O)[nH]c3ccccc32)CC1 (configuration not stated),.,-0.1,-2.6,4.6,.,.,.,.,.,
C=C1C(=O)OC2CC(C)C3C=CC(=O)C3(C)C(O)C12 (configuration not stated),.,7.4,-0.1,-3.1,.,.,.,.,.,
Cc1cc(OCC(=O)N[C@H](C(=O)O)c2ccccc2)c2c3c(c(=O)oc2c1)CCC3,-5.9,6.3,-0.2,-5.8,.,.,.,.,.,
CN(C)c1ccc(/C=C/C=C2/C(=O)NC(=O)N(c3ccccc3)C2=O)cc1,.,38.4*,10.8,95.1*,65.0*,-22.0,34.5,-12.9,11.8,CSN deneddyl val=72.0*
CN1C(=O)/C(=C/C=C/c2ccco2)C(=O)NC1=S,22.6,65.2*,4.1,148.6*,.,.,.,19.8*,50.1*,CSN deneddyl val=29.2
C=C1C(=O)O[C@@H]2C[C@@H](C)[C@@H]3C=CC(=O)[C@@]3(C)[C@@H](OC(=O)CC(=O)O[C@H]3[C@@H]4C(=C)C(=O)O[C@@H]4C[C@@H](C)[C@@H]4C=CC(=O)[C@]43C)[C@H]12,5.2,56.7*,-25.5,95.3*,.,.,.,0.9,21.2*,
COC(=O)C1(F)C(=O)NC(=O)NC1O (configuration not stated),.,-3.5,0.0,.,.,.,.,.,.,
Cn1cc(/C=C2\C(=O)NC(=O)N(c3ccccc3)C2=O)c2ccccc21,0.2,-2.9,154.0,-7.8,.,.,.,.,.,
Cc1ccc(-n2c(O)c(/C=N/N3CCCCC3c3cccnc3)c(=O)[nH]c2=S)cc1 (configuration not stated),18.9,4.5,16.3,54.9*,51.5*,-14.2,39.7,.,.,
COC(=O)C1=C(c2ccc(F)cc2OCc2ccccc2)C[C@@H]2CC[C@H]1N2C(=O)N1CCC(O)(c2ccc(Cl)cc2)CC1,.,2.2,-1.6,-0.7,.,.,.,.,.,
CCc1ccc(N2C(=O)NC(=O)/C(=C\c3cccn3CCOc3ccc(C(C)C)cc3)C2=O)cc1,5.6,-0.5,12.8,61.8*,-16.0,-63.5,-9.3,.,.,
COC(=O)C1=C(c2ccc(OCc3ccccc3)cc2)C[C@@H]2CC[C@H]1N2C(=O)NCc1ccc2c(c1)OCO2,.,3.8,-3.5,0.9,.,.,.,.,.,
CCCCC(=O)N/N=C/c1c(O)n(Cc2ccc(F)cc2)c(=O)[nH]c1=O,21.9,17.0,26.1,50.0*,32.4,-36.6,-0.9,.,.,
SMILES,TPT1 inhibitor,CSN deneddyl inh,HNF4A DNA FP,Rpn11 inh,Rpn11 inh conf,MMP-2 counter-1,Thrombin FP,MMP-2 counter-2,Thrombin cntr,others
CS(=O)(=O)c1ccc(C2=C(CNC(=O)c3nccs3)[C@H]3CC[C@@H](C2)N3Cc2ccccc2)cc1,.,-1.6,3.2,1.4,.,.,.,.,.,
NC(=O)c1ccc(N=Cc2c(O)n(Cc3ccco3)c(=O)[nH]c2=O)cc1,15.6,45.1*,-25.9,20.2,.,.,.,54.7*,1.4,CSN deneddyl val=38.7
Brc1ccc(Oc2cc(Br)c(Br)cc2Br)c(Br)c1,.,-6.0,-0.3,0.4,.,.,.,.,.,
C=CC1CN2CCC1CC2C(OC(C)=O)c1ccnc2ccc(OC)cc12 (configuration not stated),-1.7,6.4,1.0,-10.6,.,.,.,.,.,
CCCCC(=O)N/N=C/c1c(O)n(CCc2ccccc2)c(=O)[nH]c1=O,3.4,1.7,1.7,0.6,.,.,.,.,.,
O=C1C(=O)c2ccccc2-c2ccccc21,-0.2,58.6*,3.0,9.1,.,.,.,-1.6,-38.7,CSN deneddyl val=0.2
O=C1NC(=O)N(Cc2ccc(F)cc2)C(=O)/C1=C/c1cccs1,11.7,9.0,-3.0,3.6,.,.,.,.,.,
Cc1nc2c(=O)n(C)c(=O)nc-2n(C)n1,-1.1,62.6*,78.0*,2.9,.,.,.,10.4,-40.8,CSN deneddyl val=12.2
CCCCn1c(O)c(/C=C/C=Nc2ccccc2)c(=O)[nH]c1=O,141.0*,46.7*,55.1*,.,.,.,.,-11.2,37.0*,CSN deneddyl val=49.5
O=C1NC(=O)C(=Cc2ccc(N3CCOCC3)cc2)C(=O)N1,-2.9,-2.7,-0.5,8.2,.,.,.,.,.,
